This is an account of results in ChEMBL document CHEMBL1811790, “Oxadiazole derivatives containing 1,4-benzodioxan as potential immunosuppressive agents against RAW264.7 cells” (Bioorg Med Chem, 2011).

Calls of active or inactive are those of the source. No cut-off for these calls is given here.

Data set [1] relates to RAW264.7. Nature of the data set: Acute toxicity in mouse RAW264.7 cells assessed as OD540 absorbance incubated for 24 hrs by MTT assay. As to conditions: raw264.7, 24 h. The class given is cell-based. The essentials:
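RAW264.7 cells kept in DMEM with 5% FBS, 100 U/mL penicillin and streptomycin, at 37 °C in humidified 5% CO2. Compounds were added at the indicated concentrations for 24 h. MTT reagent (5 mg/mL stock) was then added for 4 h, supernatants were aspirated and formazan crystals were dissolved for reading. Control and blank wells received 0.1% DMSO.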
In general terms: Formazan colour is commonly taken as a measure of viable cells.

Data set [2] deals with RAW264.7. Description: Immunosuppressive activity in mouse RAW264.7 cells assessed as inhibition of LPS-induced nitric oxide production incubated for 24 hrs by Griess method. The class given is functional. The essentials:
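Murine macrophage-like RAW264.7 cells were activated with LPS. Control wells (LPS only) and blank wells (cells only) each received 0.1% DMSO vehicle.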
Background: The Griess reaction detects nitrite, a stable product of nitric oxide.

Data set [3] relates to RAW264.7. Nature of the data set: Inhibition of iNOS mRNA expression in mouse RAW264.7 cells by RT-PCR. The class given is functional, cell-based.
Data set [4] concerns the target T1, Nitric oxide synthase, inducible (Mus musculus, UniProt P29477).
T1 sequence (P29477 whole entry): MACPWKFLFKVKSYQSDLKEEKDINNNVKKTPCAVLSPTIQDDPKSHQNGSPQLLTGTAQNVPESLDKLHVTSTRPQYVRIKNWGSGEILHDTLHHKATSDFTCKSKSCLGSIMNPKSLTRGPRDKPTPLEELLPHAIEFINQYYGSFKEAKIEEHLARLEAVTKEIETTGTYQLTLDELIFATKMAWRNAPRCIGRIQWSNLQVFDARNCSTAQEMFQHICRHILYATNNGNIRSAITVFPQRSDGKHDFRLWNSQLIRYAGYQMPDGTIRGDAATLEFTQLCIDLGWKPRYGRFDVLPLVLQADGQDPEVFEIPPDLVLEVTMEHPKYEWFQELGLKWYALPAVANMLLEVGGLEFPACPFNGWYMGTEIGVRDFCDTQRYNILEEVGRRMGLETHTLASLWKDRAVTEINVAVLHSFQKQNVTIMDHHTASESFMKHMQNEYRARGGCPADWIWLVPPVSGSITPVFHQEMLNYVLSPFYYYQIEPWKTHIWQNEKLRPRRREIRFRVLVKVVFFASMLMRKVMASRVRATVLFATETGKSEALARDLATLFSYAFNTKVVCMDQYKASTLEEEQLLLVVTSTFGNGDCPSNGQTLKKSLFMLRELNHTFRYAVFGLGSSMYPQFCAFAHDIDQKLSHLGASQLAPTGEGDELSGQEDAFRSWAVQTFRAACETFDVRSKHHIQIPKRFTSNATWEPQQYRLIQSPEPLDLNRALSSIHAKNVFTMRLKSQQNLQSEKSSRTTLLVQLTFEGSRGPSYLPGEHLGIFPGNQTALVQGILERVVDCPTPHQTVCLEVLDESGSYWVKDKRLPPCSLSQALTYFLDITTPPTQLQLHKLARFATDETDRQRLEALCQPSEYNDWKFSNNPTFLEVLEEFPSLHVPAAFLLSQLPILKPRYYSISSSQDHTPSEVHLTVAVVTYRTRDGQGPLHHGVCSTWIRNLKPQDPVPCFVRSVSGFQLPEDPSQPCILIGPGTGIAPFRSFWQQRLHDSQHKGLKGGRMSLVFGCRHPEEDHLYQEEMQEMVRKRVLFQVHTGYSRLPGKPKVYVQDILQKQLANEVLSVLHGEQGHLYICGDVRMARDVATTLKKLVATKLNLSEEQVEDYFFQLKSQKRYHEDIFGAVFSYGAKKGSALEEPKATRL
Nature of the data set: Inhibition of iNOS in mouse RAW264.7 cells assessed as conversion of L-citrulline to L-arginine incubated for 30 mins by scintillation counting. The class given is cell-based. The note with it: in the assay text read “conversion of L-arginine to L-citrulline” for “conversion of L-citrulline to L-arginine”. A digest of the protocol:
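Crude enzyme was the supernatant of collected RAW264.7 cells, adjusted to 50 mM Tris and 100 µM dithiothreitol final. Enzyme was incubated 30 min with NADPH, compound, L-[3H]-arginine (10 µCi/mL stock) and Tris pH 7.5. The reaction was stopped with 0.1 M buffer pH 5.0 containing 2 mM EDTA and 2 mM EGTA, then stirred 5 min with Dowex 50W-8X. L-[3H]-citrulline in the supernatant was read by scintillation counting.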

On to `Clc1ccccc1-c1nnc(-c2ccc3c(c2)OCCO3)o1`, for which the deltaA in the data set on RAW264.7 [1] amounted to 1.45. Besides, the “inhibition (INH)” value in the data set with RAW264.7 [2] was -57.48%.

Take `Clc1ccc(Cc2nnc(-c3ccc4c(c3)OCCO4)o2)cc1`: the deltaA in the data set with RAW264.7 [1] amounted to 0.63. Besides, the “inhibition (INH)” value with RAW264.7 [2] is given as 28.11%.

By IC50 is commonly meant the concentration that inhibits the measured activity by half. For the compound `c1cncc(-c2nnc(-c3ccc4c(c3)OCCO4)o2)c1`, the deltaA in the data set with RAW264.7 [1] turned out to be 1.31. Further, the “inhibition (INH)” value in the data set on RAW264.7 [2] was determined as 37.66%. For the same compound, in the data set with RAW264.7 [3], the inhibition entry is “Active”. For the same compound, in data set [4], the half-inhibitory concentration (IC50) was 50 nM.

With `c1ccc(-c2nnc(-c3ccc4c(c3)OCCO4)o2)cc1`, the deltaA with RAW264.7 [1] was 1.5. In addition, in the data set with RAW264.7 [2], the “inhibition (INH)” value came to 5.08%. Moreover, in data set [4], the half-inhibitory concentration (IC50) is 2350 nM.

As for `O=[N+]([O-])c1ccccc1-c1nnc(-c2ccc3c(c2)OCCO3)o1`, the deltaA in the data set with RAW264.7 [1] was 0.3. The “inhibition (INH)” value with RAW264.7 [2] worked out at 3.65%.

As to `c1ccc(Cc2nnc(-c3ccc4c(c3)OCCO4)o2)cc1`, the deltaA in the data set with RAW264.7 [1] worked out at 0.45. Besides, the “inhibition (INH)” value in the data set with RAW264.7 [2] was -3.63%.

With `COc1cc(-c2nnc(-c3ccc4c(c3)OCCO4)o2)cc(OC)c1OC`, in the data set with RAW264.7 [1], the deltaA came to 1.02. For the same compound, the “inhibition (INH)” value in the data set with RAW264.7 [2] is 20.03%. Further, the inhibition result in the data set with RAW264.7 [3] is “inactive”. Moreover, in data set [4], the concentration for half-maximal inhibition (IC50) turned out to be 120 nM.

As to `Clc1cccc(Cc2nnc(-c3ccc4c(c3)OCCO4)o2)c1`, in the data set on RAW264.7 [1], the deltaA worked out at 0.2. The “inhibition (INH)” value in the data set on RAW264.7 [2] is 23.7%.

Turning to `Brc1ccc(Cc2nnc(-c3ccc4c(c3)OCCO4)o2)cc1`, in the data set on RAW264.7 [1], the deltaA is 0.99. The “inhibition (INH)” value in the data set on RAW264.7 [2] is -8.53%.

Take `Clc1ccc(OCc2nnc(-c3ccc4c(c3)OCCO4)o2)cc1`: the deltaA in the data set on RAW264.7 [1] stood at 0.89. Further, the “inhibition (INH)” value with RAW264.7 [2] stood at 10.49%. In addition, the concentration for half-maximal inhibition (IC50) in data set [4] turned out to be 2160 nM.

Consider `c1ccc(OCc2nnc(-c3ccc4c(c3)OCCO4)o2)cc1`, for which the deltaA in the data set on RAW264.7 [1] turned out to be 0.36. Moreover, in the data set on RAW264.7 [2], the “inhibition (INH)” value is 6.98%.

Regarding `O=[N+]([O-])c1cccc(-c2nnc(-c3ccc4c(c3)OCCO4)o2)c1`, the deltaA with RAW264.7 [1] is listed as 0.73. Besides, the “inhibition (INH)” value in the data set on RAW264.7 [2] is -33.82%.

Turning to `O=[N+]([O-])c1ccc(-c2nnc(-c3ccc4c(c3)OCCO4)o2)cc1`, the deltaA with RAW264.7 [1] was 0.57. Also, the “inhibition (INH)” value in the data set with RAW264.7 [2] was determined as 1.34%.

On to `COc1cccc(Cc2nnc(-c3ccc4c(c3)OCCO4)o2)c1`, for which, in the data set with RAW264.7 [1], the deltaA is recorded as 0.76. Also, the “inhibition (INH)” value in the data set with RAW264.7 [2] came to 21.66%.

For the compound `C(=C\c1nnc(-c2ccc3c(c2)OCCO3)o1)/c1ccccc1`, the deltaA with RAW264.7 [1] is recorded as 1.15. Also, the “inhibition (INH)” value in the data set with RAW264.7 [2] was found to be 25.54%. Further, the inhibition entry in the data set with RAW264.7 [3] was “inactive”. Besides, the IC50 in data set [4] was 90 nM.

As for `Cc1ccccc1-c1nnc(-c2ccc3c(c2)OCCO3)o1`, in the data set with RAW264.7 [1], the deltaA is 1.03. The “inhibition (INH)” value with RAW264.7 [2] stood at 21.58%. For the same compound, the inhibition entry in the data set with RAW264.7 [3] is “inactive”. In data set [4], the IC50 is 100 nM.

For `c1ccc(CCc2nnc(-c3ccc4c(c3)OCCO4)o2)cc1`, the deltaA in the data set with RAW264.7 [1] was determined as 0.1. The “inhibition (INH)” value in the data set on RAW264.7 [2] is recorded as 3.71%.

For the compound `Brc1cncc(-c2nnc(-c3ccc4c(c3)OCCO4)o2)c1`, the deltaA in the data set on RAW264.7 [1] was 1.22. Also, the “inhibition (INH)” value in the data set with RAW264.7 [2] was -42.39%.
